Measurements from ChEMBL document CHEMBL1955763, “Antimicrobial activity of sulfonamides containing 5-chloro-2-hydroxybenzaldehyde and 5-chloro-2-hydroxybenzoic acid scaffold” (Eur J Med Chem, 2012).
Converted amounts (≈) assume the structure as drawn.

Columns and labels:
Format in all cases: functional
Mycobacterium avium [1] = test: Antimycobacterial activity against isoniazid-, rifampicin-, ofloxacin-, ethambutol-resistant Mycobacterium avium 330/88 after 21 days; conditions: 330/88, 504 h
Procedure, shortened: (§1)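 Micromethod in Sula semisynthetic medium, with compounds added as DMSO solutions over a two-fold series from 1000 down to 1. Inoculum for M. avium 330/88 was a 10⁻⁵ dilution. Plates were incubated at 37 °C and MIC was read after 14 and 21 days.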

[2] = test system: Mycobacterium tuberculosis; test: Antimycobacterial activity against Mycobacterium tuberculosis H37Rv 331/88 after 14 days; conditions: H37Rv 331/88, 336 h
Mycobacterium kansasii [3] = test: Antimycobacterial activity against Mycobacterium kansasii 6509/96 after 14 days; conditions: 6509/96, 336 h
Procedure, shortened: (§2)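 Micromethod MIC in Sula semisynthetic medium, with compounds added as DMSO solutions at […]. Incubation at 37 °C. Inocula: M. kansasii 235/80 at dilution 10⁻⁴, clinical isolate 6509/96 at 10⁻⁵.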

Mycobacterium kansasii [4] = test: Antimycobacterial activity against Mycobacterium kansasii 235/80 after 21 days; conditions: 235/80, 504 h; procedure, shortened: as §2
Mycobacterium kansasii [5] = test: Antimycobacterial activity against Mycobacterium kansasii 235/80 after 7 days; conditions: 235/80, 168 h; procedure, shortened: as §2
Mycobacterium kansasii [6] = test: Antimycobacterial activity against Mycobacterium kansasii 6509/96 after 21 days; conditions: 6509/96, 504 h; procedure, shortened: as §2
Mycobacterium kansasii [7] = test: Antimycobacterial activity against Mycobacterium kansasii 235/80 after 14 days; conditions: 235/80, 336 h; procedure, shortened: as §2
[8] = test system: Mycobacterium tuberculosis; test: Antimycobacterial activity against Mycobacterium tuberculosis H37Rv 331/88 after 21 days; conditions: H37Rv 331/88, 504 h; procedure, shortened: as §1
Mycobacterium kansasii [9] = test: Antimycobacterial activity against Mycobacterium kansasii 6509/96 after 7 days; conditions: 6509/96, 168 h; procedure, shortened: as §2
Mycobacterium avium [10] = test: Antimycobacterial activity against isoniazid-, rifampicin-, ofloxacin-, ethambutol-resistant Mycobacterium avium 330/88 after 14 days; conditions: 330/88, 336 h; procedure, shortened: as §1
Staphylococcus aureus [11] = test: Antibacterial activity against Staphylococcus aureus CCM 4516/08 after 24 hrs by broth microdilution method; conditions: CCM 4516/08, 24 h
Procedure, shortened: (§3)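 Microdilution broth method modified from M07-A07, in Mueller-Hinton broth at pH 7.4 (±0.2). Compounds were dissolved in DMSO. Inoculum was made in sterile water to 0.5 McFarland (1.5 × 10⁸ CFU/mL). MIC was taken as IC₉₀, meaning ≥90% growth reduction versus the drug-free control. Growth was read visually and by absorbance at 540 nm.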

Staphylococcus aureus [12] = test: Antibacterial activity against methicillin-resistant Staphylococcus aureus H 5996/08 after 24 hrs by broth microdilution method; conditions: H 5996/08, 24 h; procedure, shortened: as §3
[13] = test system: Staphylococcus epidermidis; test: Antibacterial activity against methicillin-resistant Staphylococcus epidermidis H 6966/08 after 24 hrs by broth microdilution method; conditions: H 6966/08, 24 h; procedure, shortened: as §3
[14] = test system: Staphylococcus epidermidis; test: Antibacterial activity against methicillin-resistant Staphylococcus epidermidis H 6966/08 after 48 hrs by broth microdilution method; conditions: H 6966/08, 48 h; procedure, shortened: as §3
Staphylococcus aureus [15] = test: Antibacterial activity against methicillin-resistant Staphylococcus aureus H 5996/08 after 48 hrs by broth microdilution method; conditions: H 5996/08, 48 h; procedure, shortened: as §3
Staphylococcus aureus [16] = test: Antibacterial activity against Staphylococcus aureus CCM 4516/08 after 48 hrs by broth microdilution method; conditions: CCM 4516/08, 48 h
Procedure, shortened: (§4)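 Broth microdilution modified from standard M07-A07 in Mueller-Hinton broth at pH 7.4 (±0.2). Compounds were dissolved in DMSO. Inoculum in sterile water was adjusted to 0.5 McFarland (1.5 × 10⁸ CFU/mL). MIC was taken as IC₉₀, i.e. ≥90% growth reduction versus control, read visually and spectrophotometrically at 540 nm.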

Trichosporon asahii = test: Antifungal activity against Trichosporon asahii 1188 after 24 hrs by broth microdilution method; conditions: Trichosporon asahii, 1188, 24 h
Procedure, shortened: (§5)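 Microdilution broth per CLSI M27-A3 (yeasts) or M38-A2 (moulds) in RPMI 1640 with glutamine, buffered to pH 7.0 with 0.165 mol MOPS. Compounds were in DMSO. Final inoculum was 5 × 10³ ± 0.2 CFU/mL. Other conditions matched the antibacterial assay, with MIC as IC₉₀ read visually and at 540 nm. Determined twice, in duplicate.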

Lichtheimia corymbifera = test: Antifungal activity against Absidia corymbifera 272 after 24 hrs by broth microdilution method; conditions: Lichtheimia corymbifera, 272, 24 h; procedure, shortened: as §5
Nakaseomyces glabratus = test: Antifungal activity against Candida glabrata 20/I after 24 hrs by broth microdilution method; procedure, shortened: as §5
[17] = test system: Trichophyton mentagrophytes; test: Antifungal activity against Trichophyton mentagrophytes 445 after 24 hrs by broth microdilution method; conditions: Trichophyton mentagrophytes, 445, 24 h
Candida albicans = test: Antifungal activity against Candida albicans ATCC 44857 after 24 hrs by broth microdilution method; conditions: ATCC 44857, 24 h; procedure, shortened: as §5
Pichia kudriavzevii = test: Antifungal activity against Candida krusei E58 after 24 hrs by broth microdilution method; conditions: E58, 24 h; procedure, shortened: as §5
Escherichia coli = test: Antibacterial activity against Escherichia coli CCM 4517 after 24 hrs by broth microdilution method; conditions: CCM 4517, 24 h; procedure, shortened: as §4
Candida tropicalis = test: Antifungal activity against Candida tropicalis 156 after 24 hrs by broth microdilution method; conditions: Candida tropicalis, 156, 24 h; procedure, shortened: as §5
Aspergillus fumigatus = test: Antifungal activity against Aspergillus fumigatus 231 after 24 hrs by broth microdilution method; conditions: Aspergillus fumigatus, 231, 24 h; procedure, shortened: as §5
Klebsiella pneumoniae [18] = test: Antibacterial activity against Klebsiella pneumoniae D 11750/08 after 24 hrs by broth microdilution method; conditions: D 11750/08, 24 h; procedure, shortened: as §4
Klebsiella pneumoniae [19] = test: Antibacterial activity against ESBL-positive Klebsiella pneumoniae J 14368/08 after 24 hrs by broth microdilution method; conditions: J 14368/08, 24 h; procedure, shortened: as §4
Pseudomonas aeruginosa = test: Antibacterial activity against Pseudomonas aeruginosa CCM 1961 after 24 hrs by broth microdilution method; conditions: CCM 1961, 24 h; procedure, shortened: as §4

SMILES | MIC (Mycobacterium avium [1]) [µM] | MIC [2] [µM] | MIC (Mycobacterium kansasii [3]) [µM] | MIC (Mycobacterium kansasii [4]) [µM] | MIC (Mycobacterium kansasii [5]) [µM] | MIC (Mycobacterium kansasii [6]) [µM] | MIC (Mycobacterium kansasii [7]) [µM] | MIC [8] [µM] | MIC (Mycobacterium kansasii [9]) [µM] | MIC (Mycobacterium avium [10]) [µM] | MIC (Staphylococcus aureus [11]) [µM] | MIC (Staphylococcus aureus [12]) [µM] | MIC [13] [µM] | MIC [14] [µM] | MIC (Staphylococcus aureus [15]) [µM] | MIC (Staphylococcus aureus [16]) [µM] | MIC (Trichosporon asahii) [µM] | MIC (Lichtheimia corymbifera) [µM] | MIC (Nakaseomyces glabratus) [µM] | MIC (Escherichia coli) [µM] | further results
NNC(=O)c1ccncc1 [ISONIAZID] | > 250 | 0.5 (≈ 0.0686 µg/mL) | 4 (≈ 0.549 µg/mL) | > 250 | > 250 | 8 (≈ 1.1 µg/mL) | > 250 | 1 (≈ 0.137 µg/mL) | 4 (≈ 0.549 µg/mL) | > 250 |  |  |  |  |  |  |  |  |  |  | 
Nc1ccc(S(=O)(=O)Nc2ncccn2)cc1 [SULFADIAZINE] | 62.5 (≈ 15.6 µg/mL) | 32 (≈ 8.01 µg/mL) | 8 (≈ 2 µg/mL) | 32 (≈ 8.01 µg/mL) | 16 (≈ 4 µg/mL) | 8 (≈ 2 µg/mL) | 16 (≈ 4 µg/mL) | 62.5 (≈ 15.6 µg/mL) | 8 (≈ 2 µg/mL) | 62.5 (≈ 15.6 µg/mL) | 500 (≈ 125 µg/mL) | 500 (≈ 125 µg/mL) | > 500 | > 500 | > 500 | > 500 |  |  |  |  | 
Cc1cc(C)nc(NS(=O)(=O)c2ccc(/N=C/c3cc(Cl)ccc3O)cc2)n1 | 125 (≈ 52.1 µg/mL) | 250 (≈ 104 µg/mL) | 125 (≈ 52.1 µg/mL) | 250 (≈ 104 µg/mL) | 62.5 (≈ 26.1 µg/mL) | 250 (≈ 104 µg/mL) | 125 (≈ 52.1 µg/mL) | 500 (≈ 208 µg/mL) | 125 (≈ 52.1 µg/mL) | 62.5 (≈ 26.1 µg/mL) | 250 (≈ 104 µg/mL) | 125 (≈ 52.1 µg/mL) | > 500 | > 500 | 250 (≈ 104 µg/mL) | 500 (≈ 208 µg/mL) | > 125 | > 125 | > 125 | 500 (≈ 208 µg/mL) | MIC [17]: > 125 µM; MIC (Candida albicans): > 125 µM; MIC (Pichia kudriavzevii): > 125 µM; MIC (Candida tropicalis): > 125 µM; MIC (Aspergillus fumigatus): > 125 µM
Cc1cc(NS(=O)(=O)c2ccc(NC(=O)c3cc(Cl)ccc3O)cc2)no1 | 125 (≈ 51 µg/mL) | 125 (≈ 51 µg/mL) | 8 (≈ 3.26 µg/mL) | 16 (≈ 6.53 µg/mL) | 8 (≈ 3.26 µg/mL) | 8 (≈ 3.26 µg/mL) | 16 (≈ 6.53 µg/mL) | 250 (≈ 102 µg/mL) | 8 (≈ 3.26 µg/mL) | 62.5 (≈ 25.5 µg/mL) | 125 (≈ 51 µg/mL) | 15.6 (≈ 6.37 µg/mL) | > 500 | > 500 | 31.2 (≈ 12.7 µg/mL) | 125 (≈ 51 µg/mL) | 500 (≈ 204 µg/mL) | 500 (≈ 204 µg/mL) | 500 (≈ 204 µg/mL) | 250 (≈ 102 µg/mL) | MIC [17]: 500 µM (≈ 204 µg/mL); MIC (Candida albicans): 500 µM (≈ 204 µg/mL); MIC (Pichia kudriavzevii): 500 µM (≈ 204 µg/mL); MIC (Candida tropicalis): 500 µM (≈ 204 µg/mL); MIC (Aspergillus fumigatus): 500 µM (≈ 204 µg/mL)
Cc1cc(C)nc(NS(=O)(=O)c2ccc(N)cc2)n1 [SULFAMETHAZINE] | 62.5 (≈ 17.4 µg/mL) | 62.5 (≈ 17.4 µg/mL) | 16 (≈ 4.45 µg/mL) | 125 (≈ 34.8 µg/mL) | 16 (≈ 4.45 µg/mL) | 32 (≈ 8.91 µg/mL) | 32 (≈ 8.91 µg/mL) | 125 (≈ 34.8 µg/mL) | 16 (≈ 4.45 µg/mL) | 32 (≈ 8.91 µg/mL) | 500 (≈ 139 µg/mL) | 500 (≈ 139 µg/mL) | > 500 | > 500 | > 500 | > 500 |  |  |  |  | 
O=S(=O)(Nc1ncccn1)c1ccc(/N=C/c2cc(Cl)ccc2O)cc1 | 125 (≈ 48.6 µg/mL) | 125 (≈ 48.6 µg/mL) | 32 (≈ 12.4 µg/mL) | 32 (≈ 12.4 µg/mL) | 8 (≈ 3.11 µg/mL) | 32 (≈ 12.4 µg/mL) | 16 (≈ 6.22 µg/mL) | 250 (≈ 97.2 µg/mL) | 16 (≈ 6.22 µg/mL) | 125 (≈ 48.6 µg/mL) | 250 (≈ 97.2 µg/mL) | 125 (≈ 48.6 µg/mL) | > 500 | > 500 | 125 (≈ 48.6 µg/mL) | 250 (≈ 97.2 µg/mL) | 62.5 (≈ 24.3 µg/mL) |  | 125 (≈ 48.6 µg/mL) | 62.5 (≈ 24.3 µg/mL) | MIC (Klebsiella pneumoniae [18]): 500 µM (≈ 194 µg/mL); MIC (Klebsiella pneumoniae [19]): 500 µM (≈ 194 µg/mL); MIC (Pseudomonas aeruginosa): ≥ 500 µM
